# Measurements collected from several papers.
# Lines come from different studies, so protocols differ.
# Target: Interleukin-1 receptor-associated kinase 4 (IRAK4, Homo sapiens, UniProt Q9NWZ3)
# Residues used in one study (Q9NWZ3 1-460): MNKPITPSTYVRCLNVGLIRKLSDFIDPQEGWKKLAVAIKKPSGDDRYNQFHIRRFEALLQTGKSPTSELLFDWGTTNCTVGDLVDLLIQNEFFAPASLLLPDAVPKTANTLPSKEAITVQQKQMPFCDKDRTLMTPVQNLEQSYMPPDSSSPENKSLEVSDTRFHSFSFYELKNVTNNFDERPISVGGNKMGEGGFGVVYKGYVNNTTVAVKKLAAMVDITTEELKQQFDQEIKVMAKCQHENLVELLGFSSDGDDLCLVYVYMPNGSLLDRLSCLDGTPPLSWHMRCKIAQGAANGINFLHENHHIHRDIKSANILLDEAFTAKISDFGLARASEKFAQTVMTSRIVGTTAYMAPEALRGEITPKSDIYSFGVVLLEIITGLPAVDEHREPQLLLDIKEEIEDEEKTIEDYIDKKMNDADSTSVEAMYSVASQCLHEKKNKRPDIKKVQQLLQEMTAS
Compound,read-out,mode,technique,tested at,endpoint,result
C#Cc1cnc(Nc2ccc(CO)nc2)nc1Nc1ccccc1S(C)(=O)=NC#N (centres unmarked),enzyme activity,inhibitor,radiometric,1 µM,remaining activity,0.79%
CN1CCN(C(=O)c2ccc(NC(=O)Nc3ccc(N(C)c4ccnc(Nc5ccc(CS(C)(=O)=O)cc5)n4)cc3)cc2)CC1,binding,,,1 µM,remaining binding,52%
CS(=O)(=O)c1ccccc1Nc1nc(Nc2ccnc(CO)c2)ncc1Cl,enzyme activity,inhibitor,radiometric,1 µM,remaining activity,13.4%
Cc1ccc(NC(=O)c2ccnc(C(F)(F)F)c2)cc1-c1cc(OCCO)nc(N2CCOCC2)c1,binding,,,1 µM,remaining binding,100%
CCCCC(=O)Nc1ccc(-c2ccc3ncn(CCC)c(=O)c3c2)cn1,binding,,competition with immobilised ligand,0.5 µM,remaining binding,93%
C#Cc1cc(-c2cc(Nc3nc(N[C@@H](C)c4ccc(F)cn4)ncc3Cl)n[nH]2)ccc1C=O,enzyme activity,inhibitor,,0.2 µM,inhibition,10.1%
CC#CC(=O)N1CCC[C@H]1c1nc(-c2ccc(C(=O)Nc3ccccn3)cc2)c2c(N)nccn12,enzyme activity,inhibitor,,1 µM,inhibition,16%
C1=C/COCc2cc(ccc2OCCN2CCCC2)Nc2nccc(n2)-c2cccc(c2)COC/1,cell-free assay,,,0.1 µM,remaining signal,56%
CS(=O)(=NC#N)c1ccccc1Nc1nc(Nc2ccc(CO)nc2)ncc1Cl (centres unmarked),enzyme activity,inhibitor,radiometric,1 µM,remaining activity,3.01%
C=CC(=O)N1CCC[C@@H](n2nc(-c3ccc(Oc4ccccc4)cc3)c3c(N)ncnc32)C1,enzyme activity,inhibitor,,1 µM,inhibition,22%
Cc1cc(O)c(-c2ccc([C@@H](C)CN(C)C)cc2)c2c1[nH]c(=O)c1sccc12,enzyme activity,inhibitor,,0.1 µM,inhibition,1.9%
